One block for each molecule: values may come before it. The source made the active and inactive calls. The rule behind the calls is not given here.
What was measured:
[1] = target: T1, Metabotropic glutamate receptor 7 (Homo sapiens, UniProt Q14831); test: Inhibition of forskolin stimulated cAMP accumulation in CHO cells expressing hmGluR7b at a concentration of 500 uM; Inactive
[2] = target: T2, Metabotropic glutamate receptor 4 (Homo sapiens, UniProt Q14833); test: Inhibition of forskolin stimulated cAMP accumulation in CHO cells expressing hmGluR4a at a concentration of 2000 uM; Inactive
[3] = target: T1, Metabotropic glutamate receptor 7; test: Compound was evaluated for the inhibition of forskolin stimulated cAMP accumulation in CHO cells expressing hmGluR7b; format: functional, cell-based
Outline: (§1)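 Human mGluR4a or mGluR7b stably expressed in CHO cells; both enantiomers tested in the same functional assay, with cAMP measured by radioimmunoassay and EC50 values reported.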

[4] = target: T2, Metabotropic glutamate receptor 4; test: Compound was evaluated for the inhibition of forskolin stimulated cAMP accumulation in CHO cells expressing hmGluR4a; format: functional, cell-based
Outline: as §1

[5] = target: T3, Metabotropic glutamate receptor 4 (Rattus norvegicus, UniProt P31423); test: Effective concentration against Metabotropic glutamate receptor 4
[6] = target: T3, Metabotropic glutamate receptor 4; test: Effective concentration against rat Metabotropic glutamate receptor 4
[7] = target: Metabotropic glutamate receptor 2 (Homo sapiens) (UniProt Q14416); test: Activity against human Metabotropic glutamate receptor 2 up to a concentration of 300 uM; Not active
[8] = target: Metabotropic glutamate receptor 1 (Homo sapiens) (UniProt Q13255); test: Activity against human Metabotropic glutamate receptor 1 up to a concentration of 300 uM; Not active
[9] = target: Metabotropic glutamate receptor 3 (Homo sapiens) (UniProt Q14832); test: Activity against Metabotropic glutamate receptor 3; Not active
[10] = target: Metabotropic glutamate receptor 3 (Homo sapiens) (UniProt Q14832); test: Activity against human Metabotropic glutamate receptor 3 up to a concentration of 300 uM; Not active
[11] = target: Glutamate NMDA receptor; GRIN1/GRIN2A (Homo sapiens) (UniProt Q05586+Q12879); test: Activity against cloned ionotropic N-methyl-D-aspartate glutamate receptor 1/2A; Not active; format: protein-complex assay
[12] = target: Glutamate NMDA receptor; GRIN1/GRIN2B (Homo sapiens) (UniProt Q05586+Q13224); test: Activity against cloned ionotropic N-methyl-D-aspartate glutamate receptor 1/2B; Not active; format: protein-complex assay
[13] = target: Metabotropic glutamate receptor 5 (Homo sapiens) (UniProt P41594); test: Activity against human Metabotropic glutamate receptor 5 up to a concentration of 300 uM; Not active
[14] = target: Metabotropic glutamate receptor 6 (Homo sapiens) (UniProt O15303); test: Activity against Metabotropic glutamate receptor 6; Not active
[15] = target: Glutamate [NMDA] receptor (Homo sapiens) (UniProt Q05586+Q12879+Q13224+O15399+O60391+Q14957+Q8TCU5); test: Binding affinity (100 uM) against N-methyl-D-aspartate glutamate receptor using [3H]CPP binding was determined; No activity; format: protein-complex assay
[16] = target: Glutamate receptor ionotropic, NMDA 1 (Homo sapiens, UniProt Q05586); test: Dissociation constant against N-methyl-D-aspartate glutamate receptor using [3H]CPP binding was determined

T2 sequence (Q14833 whole entry): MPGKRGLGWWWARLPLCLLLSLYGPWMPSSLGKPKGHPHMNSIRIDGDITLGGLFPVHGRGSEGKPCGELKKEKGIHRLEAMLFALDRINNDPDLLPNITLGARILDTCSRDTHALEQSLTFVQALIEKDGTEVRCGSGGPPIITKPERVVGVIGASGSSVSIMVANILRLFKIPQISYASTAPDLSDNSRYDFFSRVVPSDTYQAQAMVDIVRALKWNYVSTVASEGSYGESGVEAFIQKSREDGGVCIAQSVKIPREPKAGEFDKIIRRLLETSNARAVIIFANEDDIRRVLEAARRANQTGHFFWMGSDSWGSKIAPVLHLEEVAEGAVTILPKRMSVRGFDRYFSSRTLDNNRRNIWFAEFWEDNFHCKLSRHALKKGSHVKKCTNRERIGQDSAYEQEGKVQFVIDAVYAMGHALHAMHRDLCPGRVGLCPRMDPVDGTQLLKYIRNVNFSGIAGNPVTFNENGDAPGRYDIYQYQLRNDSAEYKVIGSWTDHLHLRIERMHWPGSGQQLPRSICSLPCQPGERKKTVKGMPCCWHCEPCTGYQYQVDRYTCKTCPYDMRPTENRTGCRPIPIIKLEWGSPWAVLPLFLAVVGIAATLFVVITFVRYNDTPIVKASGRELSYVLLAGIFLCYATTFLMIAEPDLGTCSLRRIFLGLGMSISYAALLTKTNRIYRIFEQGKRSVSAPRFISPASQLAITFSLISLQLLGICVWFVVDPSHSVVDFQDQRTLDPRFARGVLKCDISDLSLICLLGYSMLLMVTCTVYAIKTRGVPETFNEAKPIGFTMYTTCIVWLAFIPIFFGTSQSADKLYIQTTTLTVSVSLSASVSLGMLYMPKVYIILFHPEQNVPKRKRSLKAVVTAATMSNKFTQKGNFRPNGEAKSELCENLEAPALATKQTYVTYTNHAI
T1 sequence (Q14831 whole entry): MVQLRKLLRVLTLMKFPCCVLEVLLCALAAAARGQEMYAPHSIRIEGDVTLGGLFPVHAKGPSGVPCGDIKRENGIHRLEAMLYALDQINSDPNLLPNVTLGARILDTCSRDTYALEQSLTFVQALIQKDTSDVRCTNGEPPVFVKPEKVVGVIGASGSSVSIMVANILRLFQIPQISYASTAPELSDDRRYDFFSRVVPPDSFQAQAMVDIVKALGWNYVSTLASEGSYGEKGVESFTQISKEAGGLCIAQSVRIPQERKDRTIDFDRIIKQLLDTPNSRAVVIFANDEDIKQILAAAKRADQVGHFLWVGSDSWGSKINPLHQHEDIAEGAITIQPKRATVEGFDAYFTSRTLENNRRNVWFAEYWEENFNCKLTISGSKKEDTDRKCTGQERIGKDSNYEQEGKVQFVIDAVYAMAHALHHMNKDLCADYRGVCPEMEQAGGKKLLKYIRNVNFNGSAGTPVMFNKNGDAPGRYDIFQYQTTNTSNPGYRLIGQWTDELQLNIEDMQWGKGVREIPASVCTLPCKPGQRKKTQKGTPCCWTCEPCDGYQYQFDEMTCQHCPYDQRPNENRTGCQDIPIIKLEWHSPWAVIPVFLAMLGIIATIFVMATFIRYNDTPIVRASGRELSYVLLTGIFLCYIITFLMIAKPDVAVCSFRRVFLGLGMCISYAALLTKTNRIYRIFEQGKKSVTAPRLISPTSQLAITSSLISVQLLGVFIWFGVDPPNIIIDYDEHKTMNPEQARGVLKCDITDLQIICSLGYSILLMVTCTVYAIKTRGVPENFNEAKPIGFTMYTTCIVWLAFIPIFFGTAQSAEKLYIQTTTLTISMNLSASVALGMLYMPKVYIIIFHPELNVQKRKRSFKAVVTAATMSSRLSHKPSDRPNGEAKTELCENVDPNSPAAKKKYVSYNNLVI
Metabotropic glutamate receptor 3 (Homo sapiens), sequence (Q14832 23-879 limits assumed): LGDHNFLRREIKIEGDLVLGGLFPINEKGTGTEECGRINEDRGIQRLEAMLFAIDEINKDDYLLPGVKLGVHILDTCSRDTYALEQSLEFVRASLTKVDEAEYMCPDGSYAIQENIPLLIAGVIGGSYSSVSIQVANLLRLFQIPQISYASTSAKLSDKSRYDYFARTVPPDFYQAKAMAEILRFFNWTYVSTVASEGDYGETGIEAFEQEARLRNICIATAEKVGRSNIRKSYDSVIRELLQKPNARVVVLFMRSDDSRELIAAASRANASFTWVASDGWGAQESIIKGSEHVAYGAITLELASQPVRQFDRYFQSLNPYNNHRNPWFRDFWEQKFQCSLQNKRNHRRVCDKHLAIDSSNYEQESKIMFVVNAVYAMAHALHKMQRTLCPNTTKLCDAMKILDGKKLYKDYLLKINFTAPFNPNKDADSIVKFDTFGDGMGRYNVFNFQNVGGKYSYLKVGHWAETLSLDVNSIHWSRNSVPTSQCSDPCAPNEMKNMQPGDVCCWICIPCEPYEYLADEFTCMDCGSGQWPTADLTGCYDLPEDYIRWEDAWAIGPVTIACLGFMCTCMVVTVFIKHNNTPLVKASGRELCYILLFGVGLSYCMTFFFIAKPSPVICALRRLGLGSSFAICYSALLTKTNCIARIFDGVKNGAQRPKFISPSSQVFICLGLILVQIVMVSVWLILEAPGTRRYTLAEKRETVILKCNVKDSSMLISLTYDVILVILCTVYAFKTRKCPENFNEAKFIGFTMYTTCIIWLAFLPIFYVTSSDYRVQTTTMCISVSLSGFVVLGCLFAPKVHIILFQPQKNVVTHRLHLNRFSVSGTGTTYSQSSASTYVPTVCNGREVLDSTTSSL
T3 sequence (P31423 whole entry): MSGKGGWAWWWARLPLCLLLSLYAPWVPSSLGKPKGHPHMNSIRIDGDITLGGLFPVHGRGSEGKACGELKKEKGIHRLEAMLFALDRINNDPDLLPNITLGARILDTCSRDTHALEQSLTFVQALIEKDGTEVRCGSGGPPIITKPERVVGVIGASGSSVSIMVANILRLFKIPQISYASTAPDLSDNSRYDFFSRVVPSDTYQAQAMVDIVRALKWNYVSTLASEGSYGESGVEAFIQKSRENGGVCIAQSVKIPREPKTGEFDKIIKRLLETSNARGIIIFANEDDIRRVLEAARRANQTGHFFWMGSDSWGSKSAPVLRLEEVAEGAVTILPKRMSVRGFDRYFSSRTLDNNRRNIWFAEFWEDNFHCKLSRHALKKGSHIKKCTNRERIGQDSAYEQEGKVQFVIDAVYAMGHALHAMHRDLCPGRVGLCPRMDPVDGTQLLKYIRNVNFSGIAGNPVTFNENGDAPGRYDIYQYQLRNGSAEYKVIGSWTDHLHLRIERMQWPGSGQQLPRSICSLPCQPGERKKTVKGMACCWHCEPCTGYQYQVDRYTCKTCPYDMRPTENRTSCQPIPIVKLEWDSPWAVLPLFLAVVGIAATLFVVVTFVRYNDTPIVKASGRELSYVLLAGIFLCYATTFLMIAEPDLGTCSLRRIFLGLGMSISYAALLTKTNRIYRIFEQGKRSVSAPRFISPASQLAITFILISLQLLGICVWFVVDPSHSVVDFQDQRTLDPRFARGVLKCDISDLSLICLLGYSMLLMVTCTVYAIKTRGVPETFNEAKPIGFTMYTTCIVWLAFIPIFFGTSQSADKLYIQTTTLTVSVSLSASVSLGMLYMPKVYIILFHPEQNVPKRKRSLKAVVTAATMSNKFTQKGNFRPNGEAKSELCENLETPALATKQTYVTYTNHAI
Metabotropic glutamate receptor 1 (Homo sapiens), sequence (Q13255 19-1194 limits assumed): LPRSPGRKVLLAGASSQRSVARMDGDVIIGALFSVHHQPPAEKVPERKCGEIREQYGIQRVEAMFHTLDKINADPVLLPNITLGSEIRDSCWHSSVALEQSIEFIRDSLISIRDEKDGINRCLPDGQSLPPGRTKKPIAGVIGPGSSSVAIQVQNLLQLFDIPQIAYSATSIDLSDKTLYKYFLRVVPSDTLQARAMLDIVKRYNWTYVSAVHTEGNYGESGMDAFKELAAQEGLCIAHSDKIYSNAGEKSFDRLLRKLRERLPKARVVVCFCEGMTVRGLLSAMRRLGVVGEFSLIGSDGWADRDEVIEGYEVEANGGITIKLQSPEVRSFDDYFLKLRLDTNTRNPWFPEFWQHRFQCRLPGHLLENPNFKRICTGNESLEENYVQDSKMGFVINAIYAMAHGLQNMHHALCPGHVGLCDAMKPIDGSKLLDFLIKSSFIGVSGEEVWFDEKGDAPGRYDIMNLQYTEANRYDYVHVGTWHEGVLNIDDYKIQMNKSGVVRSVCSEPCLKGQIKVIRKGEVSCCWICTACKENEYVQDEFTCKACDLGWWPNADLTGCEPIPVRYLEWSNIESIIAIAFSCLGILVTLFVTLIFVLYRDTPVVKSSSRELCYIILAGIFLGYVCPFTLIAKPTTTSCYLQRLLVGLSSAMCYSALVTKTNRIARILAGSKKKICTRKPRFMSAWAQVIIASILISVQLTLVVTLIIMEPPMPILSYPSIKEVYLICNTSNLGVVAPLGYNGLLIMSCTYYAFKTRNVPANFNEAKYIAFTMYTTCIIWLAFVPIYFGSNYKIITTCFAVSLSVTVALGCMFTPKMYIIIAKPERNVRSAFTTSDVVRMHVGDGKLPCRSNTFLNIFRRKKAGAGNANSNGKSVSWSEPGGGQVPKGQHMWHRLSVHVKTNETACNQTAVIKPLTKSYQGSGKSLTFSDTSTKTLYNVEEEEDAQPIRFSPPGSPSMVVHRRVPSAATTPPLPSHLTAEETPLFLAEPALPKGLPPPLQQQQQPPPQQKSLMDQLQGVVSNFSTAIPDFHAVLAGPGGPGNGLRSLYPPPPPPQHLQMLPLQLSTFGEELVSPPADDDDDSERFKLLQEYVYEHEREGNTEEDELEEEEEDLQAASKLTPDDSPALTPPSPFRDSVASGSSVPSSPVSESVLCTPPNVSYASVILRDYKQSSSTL

EC50 [1]: Not Active
EC50 [2]: Not Active
SMILES: NC(C(=O)O)c1ccc(P(=O)(O)O)cc1 (stereo not drawn)

EC50 [3]: 48 µM
EC50 [4]: 3.2 µM
SMILES: NC(C(=O)O)c1ccc(P(=O)(O)O)cc1 (single isomer, unassigned; (+))

EC50 [3]: 185 µM
EC50 [4]: 5.2 µM
SMILES: NC(C(=O)O)c1ccc(P(=O)(O)O)cc1 (stereo in doubt) [listing 1 of 2 here]

SMILES: NC1(C(=O)O)CC1CP(=O)(O)O (stereo not drawn)
EC50 [5]: 500 nM

SMILES: NC1(C(=O)O)CC(=CP(=O)(O)O)C1 (stereo not drawn)
EC50 [6]: 4.5 µM

Activity [7]: inactive
Activity [8]: inactive
Activity [9]: inactive
Activity [10]: inactive
Activity [11]: inactive
Activity [12]: inactive
Activity [13]: inactive
Activity [14]: inactive
Activity [15]: inactive
SMILES: NC(C(=O)O)c1ccc(P(=O)(O)O)cc1 (stereo in doubt) [listing 2 of 2 here]

Kd [16]: 3 µM
SMILES: NC(C(=O)O)c1ccc(CP(=O)(O)O)cc1 (stereo not drawn)

Source: ChEMBL document CHEMBL1133058, “(+)-4-phosphonophenylglycine (PPG) a new group III selective metabotropic glutamate receptor agonist” (Bioorg Med Chem Lett, 2000)
